Laboratory results as given in ChEMBL document CHEMBL1255202, “Polyamine conjugation of curcumin analogues toward the discovery of mitochondria-directed neuroprotective agents” (J Med Chem, 2010).
Active and inactive are the calls of the source. The rule behind the calls is not given here.

Key:
[1] = Antiproliferative activity against mouse HT22 cells after 72 hrs by MTT assay; type: cell-based; settings: HT-22, 72 h
Procedure, shortened: (§1)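 Cells were incubated 72 h with compound at 0.1-30 μM, and proliferation was measured by MTT. IC50 is the concentration giving 50% inhibition of proliferation, reported as the mean of two independent experiments.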

[2] = Antioxidant activity in human fibroblasts assessed as reduction of tert-butyl hydroperoxide-induced ROS production at 10 uM treated 24 hrs before tert-butyl hydroperoxide challenge measured after 30 mins by fluorescence plate reader analysis; type: functional, Fibroblast; set-up: scale not given: the % may be the effect or the level left
[3] = test system: C6; assay: Antiproliferative activity against rat C6 cells after 72 hrs by MTT assay; type: functional, cell-based; settings: C6, 72 h; procedure, shortened: as §1
[4] = species: Bos taurus; assay: Antioxidant activity in bovine heart mitochondria assessed as reduction of antimycin A-induced ROS production at 10 uM by fluorescence plate reader analysis; type: functional
Procedure, shortened: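 Submitochondrial particles were given NADH as substrate, and ROS production was induced with 2 μM antimycin A. Compounds were tested at 10 μM, with 1.8 μM mucidin as negative control. ROS were detected with the fluorogenic probe DCFDA.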

[5] = test system: HaCaT; assay: Antiproliferative activity against human HaCaT cells after 72 hrs by MTT assay; type: cell-based; procedure, shortened: as §1
[6] = test system: Caco-2; assay: Antiproliferative activity against human Caco-2 cells after 72 hrs by MTT assay; type: functional, cell-based; settings: Caco-2, 72 h; procedure, shortened: as §1
[7] = test system: SH-SY5Y; assay: Antiproliferative activity against human SH-SY5Y cells after 72 hrs by MTT assay; type: functional, cell-based; procedure, shortened: as §1
[8] = test system: Caco-2; assay: Antiproliferative activity against human Caco-2 cells at 10 uM after 72 hrs by MTT assay; type: functional
Procedure, shortened: (§2)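 Proliferation was measured by MTT after 72 h exposure to compound (range 0.1-30 μM, with the 10 μM point reported). Results are expressed as percent of control cells, as the mean of two independent experiments.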

[9] = test system: HaCaT; assay: Antiproliferative activity against human HaCaT cells at 10 uM after 72 hrs by MTT assay; type: cell-based; procedure, shortened: as §2
[10] = test system: C6; assay: Antiproliferative activity against rat C6 cells at 10 uM after 72 hrs by MTT assay; type: functional; procedure, shortened: as §2
[11] = Antiproliferative activity against mouse HT22 cells at 10 uM after 72 hrs by MTT assay; type: cell-based; settings: ht-22, 72 h; procedure, shortened: as §2
[12] = test system: SH-SY5Y; assay: Antiproliferative activity against human SH-SY5Y cells at 10 uM after 72 hrs by MTT assay; type: functional; procedure, shortened: as §2
[13] = Cellular uptake in human T67 cells at 10 uM after 30 mins by fluorescence microscopic analysis in presence of mitochondrial uncoupler carbonyl cyanide m-chlorophenyl-hydrazone; type: ADME, cell-based; settings: t67, 0.5 h
Procedure, shortened: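 T67 glioma cells were pretreated with 10 μM of the fluorescent test compound plus 1 mg/mL oligomycin, an ATP-synthase inhibitor, with 20 μM CCCP uncoupler added. Images were taken by inverted fluorescence microscopy after 30 min of incubation.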

[14] = Cellular uptake in human T67 cells at 10 uM after 30 mins by fluorescence microscopic analysis; type: ADME, cell-based; settings: t67, 0.5 h
Procedure, shortened: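 T67 glioma cells were pretreated with 10 μM fluorescent probe plus 1 mg/mL oligomycin. Images were taken by inverted fluorescence microscopy after 30 min of incubation, with or without 20 μM CCCP uncoupler to test dependence on mitochondrial potential.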

[15] = test system: T67; assay: Antiproliferative activity against human T67 cells at 10 uM after 72 hrs by MTT assay; type: functional, cell-based
[16] = biological target: T1, Heme oxygenase 1 (Bos taurus) (UniProt Q5E9F2); assay: Activation of heme oxygenase-1 in BAEC at 10 uM after 6 hrs
T1 sequence (whole entry): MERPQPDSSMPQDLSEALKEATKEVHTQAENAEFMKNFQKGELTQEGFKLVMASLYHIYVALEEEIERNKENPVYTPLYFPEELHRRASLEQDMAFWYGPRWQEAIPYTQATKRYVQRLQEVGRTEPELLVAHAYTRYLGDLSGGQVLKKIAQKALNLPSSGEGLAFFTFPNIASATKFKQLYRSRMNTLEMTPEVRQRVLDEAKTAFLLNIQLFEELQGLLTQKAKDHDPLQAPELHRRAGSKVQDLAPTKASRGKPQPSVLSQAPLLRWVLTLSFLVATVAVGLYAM
Procedure, shortened: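 HO-1 activity measured in bovine aortic endothelial cells exposed to 10 μM compound for 6 h. Control cells received medium alone. Activity is reported as (pmol bilirubin/mg protein)/h, averaged over three independent experiments.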

Work on `CCOc1cc(/C=C2\CN(C(=O)CCC(=O)NCCCNCCCN)C/C(=C\c3ccc(O)c(OCC)c3)C2=O)ccc1O` yielded an IC50 [1] of 18.9 µM, an Activity [2] of 45% and an IC50 [3] of 14.5 µM. The Activity [4] was “Active”, the IC50 [5] was 15.5 µM and the IC50 [6] was 16.2 µM. It also gave an IC50 [7] of 14.6 µM.
Compound `CCOc1cc(/C=C2\CN(C(=O)CCC(=O)NCCCNCCCCNCCCN)C/C(=C\c3ccc(O)c(OCC)c3)C2=O)ccc1O` has an IC50 [1] of 18.4 µM, an Activity [2] of 38% and an IC50 [3] of 14.2 µM. The Activity [4] was “Active”, the IC50 [5] was 15.7 µM and the IC50 [6] was 14.4 µM. It also gave an IC50 [7] of 20.8 µM.
`COc1cc(/C=C2\CN(C(=O)CCC(=O)NCCCNCCCCNCCCN)C/C(=C\c3ccc(O)c(OC)c3)C2=O)ccc1O` showed an Activity [8] of 40%, an IC50 [1] of 19.8 µM and an Activity [9] of 10%. For the same compound, the Activity [2] was 45%, the IC50 [3] was 13.9 µM and the Activity [4] was “Active”. For the same compound, the IC50 [5] was 15.6 µM, the Activity [10] was 40% and the IC50 [6] was 11.9 µM. The IC50 [7] was 14.2 µM, the Activity [11] was 10% and the Activity [12] was 40%.
With `COc1cc(/C=C2\CN(C(=O)CCC(=O)N(CCCNCCCCNCCCN)Cc3ccc(-c4nc5ccccc5s4)cc3)C/C(=C\c3ccc(O)c(OC)c3)C2=O)ccc1O` the Drug uptake [13] was “Not Active” and the Drug uptake [14] was “Active”.
`COc1cc(/C=C/C(=O)CC(=O)/C=C/c2ccc(O)c(OC)c2)ccc1O` [CURCUMIN] showed an IC50 [1] of 20.4 µM, an IC50 [3] of 16.1 µM and an IC50 [5] of 21.9 µM. It also gave an IC50 [6] of 15 µM and an IC50 [7] of 12.8 µM.
With `COc1cc(/C=C2\CN(C(=O)CCC(=O)NCCCNCCCN)C/C(=C\c3ccc(O)c(OC)c3)C2=O)ccc1O` the IC50 [1] was 24.5 µM, the Activity [2] was 40% and the IC50 [3] was 19.9 µM. For the same compound, the Activity [4] was “Active”, the IC50 [5] was 17.7 µM and the IC50 [6] was 16.5 µM. The IC50 [7] was 17.8 µM.
With `COc1cc(/C=C2\CNC/C(=C\c3ccc(O)c(OC)c3)C2=O)ccc1O` the Activity [15] was “Active”, the IC50 [1] was 3.1 µM and the Activity [16] was “Active”. The IC50 [3] was 3.9 µM, the Activity [4] was “inactive” and the IC50 [5] was 3 µM. It also gave an IC50 [6] of 0.2 µM and an IC50 [7] of 2.1 µM.
For `CCCCCC[C@H]1C(=O)O[C@H](C)[C@H](NC(=O)c2cccc(NC=O)c2O)C(=O)O[C@@H](C)[C@@H]1OC(=O)CC(C)C`, the Activity [4] was “inactive”.
